Measured values from ChEMBL document CHEMBL4033800, “Further Developments of the Phenyl-Pyrrolyl Pentane Series of Nonsteroidal Vitamin D Receptor Modulators as Anticancer Agents” (J Med Chem, 2018).
Active and inactive are the calls of the source. The calls are words filed in the database; no cut-off is given here.

Assays:
Mus musculus [1] = test: Toxicity in BALB/c nude mouse xenografted with human MCF7 cells assessed increase in serum calcium levels at 10 mg/kg, ip administered every other day relative to control; assay type: organism-based; settings: in vivo
How it was run: (§1)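 MCF7 cells transplanted orthotopically into the breast of athymic nude mice. Dosing at 10 mg/kg i.p. in vehicle of polyoxyethylated castor oil/ethanol/saline 1:1:18, with vehicle and saline control groups. Body weight, tumor volume and serum calcium followed.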

[2] = MRT in Sprague-Dawley rat at 20 mg/kg, po by HPLC analysis; assay type: ADME, organism-based; settings: in vivo
How it was run: (§2)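 Male Sprague-Dawley rats (180−220 g), 4 per group, dosed at 5 mg/kg i.v., 20 mg/kg i.p. or 20 mg/kg p.o. Parameters given as mean ± SD (n = 4).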

[3] = Half life in Sprague-Dawley rat at 20 mg/kg, po by HPLC analysis; assay type: ADME, organism-based; settings: in vivo; how it was run: as §2
MCF7 [4] = test: Induction of apoptosis in human MCF7 cells assessed as viable cells at 1 uM after 24 hrs by Annexin V-FITC/propidium iodide-staining based flow cytometry (reference value: 98.2%); assay type: functional; settings: MCF7, 24 h, read-out: Activity
[5] = MRT in Sprague-Dawley rat at 20 mg/kg, ip by HPLC analysis; assay type: ADME, organism-based; settings: in vivo; how it was run: as §2
HepG2 [6] = test: Induction of cell cycle arrest in human HepG2 cells at 1 uM after 24 hrs by propidium iodide-staining based flow cytometry; assay type: functional
MCF7 [7] = test: Induction of apoptosis in human MCF7 cells assessed as necrotic cells at 1 uM after 24 hrs by Annexin V-FITC/propidium iodide-staining based flow cytometry (reference value: 0.031%); assay type: functional
MCF7 [8] = test: Antiproliferative activity against human MCF7 cells after 48 hrs by MTT assay; assay type: functional, cell-based; settings: MCF7, 48 h
MCF7 [9] = test: Antitumor activity against human MCF7 cells xenografted in BALB/c nude mouse assessed as tumor growth inhibition at 10 mg/kg, ip administered every other day; assay type: functional, organism-based; how it was run: as §1
[10] = Bioavailability in Sprague-Dawley rat at 20 mg/kg, ip measured up to 48 hrs after administration by HPLC analysis; assay type: ADME, organism-based; settings: in vivo; how it was run: as §2
[11] = MRT in Sprague-Dawley rat at 5 mg/kg, iv by HPLC analysis; assay type: ADME, organism-based; settings: in vivo; how it was run: as §2
[12] = AUC in Sprague-Dawley rat at 5 mg/kg, iv measured up to 48 hrs post administration by HPLC analysis; assay type: ADME, organism-based; set-up: dose 5 mg/kg, time < 48 hr, route intravenous; settings: in vivo; how it was run: as §2
MCF7 [13] = test: Induction of cell cycle arrest in human MCF7 cells assessed as accumulation at S phase at 1 uM after 24 hrs by propidium iodide-staining based flow cytometry (reference value: 31.55%); assay type: functional
MCF7 [14] = test: Induction of cell cycle arrest in human MCF7 cells assessed as upregulation of p27 expression at 1 uM after 24 hrs by Western blot analysis; assay type: functional, cell-based
How it was run: (§3)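 p21 and p27 protein levels were measured by Western blot in MCF7 cells treated at 1 µM for 24 h.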

[15] = Clearance in Sprague-Dawley rat at 5 mg/kg, iv measured up to 48 hrs post administration by HPLC analysis; assay type: ADME, organism-based; settings: in vivo; how it was run: as §2
Caco-2 = test: Antiproliferative activity against human Caco2 cells after 48 hrs by MTT assay; assay type: functional, cell-based; settings: Caco-2, 48 h
[16] = AUC in Sprague-Dawley rat at 20 mg/kg, ip measured up to 48 hrs post administration by HPLC analysis; assay type: ADME, organism-based; set-up: time < 48 hr, dose 20 mg/kg, route intraperitoneal; settings: in vivo; how it was run: as §2
L02 = test: Antiproliferative activity against human L02 cells after 48 hrs by MTT assay; assay type: cell-based; settings: L02, 48 h
Mus musculus [17] = test: Hypercalcemic effect in ICR mouse at 0.5 to 5 mg/kg/day, ip administered for 7 days measured on day 8 post-dose by MTB-based assay relative to control; assay type: ADME, organism-based; settings: in vivo, 168 h
How it was run: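 Mice were dosed i.p. over a 7-day period and serum calcium was then measured. Each dose level was compared with a vehicle-treated control group (saline cited as the comparator). Data are mean ± SEM, n = 6 per group. Significance versus vehicle was reported at p < 0.05, 0.01 and 0.001.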

MCF7 [18] = test: Induction of apoptosis in human MCF7 cells assessed as early apoptotic cells at 1 uM after 24 hrs by Annexin V-FITC/propidium iodide-staining based flow cytometry (reference value: 1.74%); assay type: functional
Mus musculus [19] = test: Toxicity in BALB/c nude mouse xenografted with human MCF7 cells assessed as change in body weight at 10 mg/kg, ip administered every other day relative to control; assay type: organism-based; settings: in vivo; how it was run: as §1
MCF7 [20] = test: Induction of apoptosis in human MCF7 cells assessed as upregulation of Bax mRNA levels at 1 uM after 24 hrs by RT-qPCR analysis; assay type: functional, cell-based
[21] = Half life in Sprague-Dawley rat at 20 mg/kg, ip by HPLC analysis; assay type: ADME, organism-based; settings: in vivo; how it was run: as §2
MCF7 [22] = test: Induction of cell cycle arrest in human MCF7 cells assessed as accumulation at G0/G1 phase at 1 uM after 24 hrs by propidium iodide-staining based flow cytometry (reference value: 56.03%); assay type: functional
MCF7 [23] = test: Induction of apoptosis in human MCF7 cells assessed as late apoptotic cells at 1 uM after 24 hrs by Annexin V-FITC/propidium iodide-staining based flow cytometry (reference value: 0.062%); assay type: functional
HepG2 [24] = test: Antiproliferative activity against human HepG2 cells after 48 hrs by MTT assay; assay type: functional, cell-based; settings: HepG2, 48 h
[25] = Clearance in Sprague-Dawley rat at 20 mg/kg, po by HPLC analysis; assay type: ADME, organism-based; settings: in vivo; how it was run: as §2
MCF7 [26] = test: Induction of cell cycle arrest in human MCF7 cells assessed as upregulation of p27 mRNA levels at 1 uM after 24 hrs by RT-qPCR analysis; assay type: functional, cell-based
How it was run: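 p21 and p27 mRNA levels were measured by real-time quantitative PCR in MCF7 cells treated at 1 µM for 24 h.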

[27] = Oral bioavailability in Sprague-Dawley rat at 20 mg/kg measured up to 48 hrs after administration by HPLC analysis; assay type: ADME, organism-based; settings: in vivo; how it was run: as §2
[28] = Drug uptake in human MCF7 cells at 1 uM after 30 mins by HPLC analysis; assay type: ADME, cell-based; settings: mcf7, 0.5 h
How it was run: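 MCF7 cells were given 1 µM compound in medium with 10% FBS for 10 or 30 min. Cells and medium were extracted separately with chloroform/methanol (3:1, v/v) and analysed by HPLC. Mean ± SEM, n = 3.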

MCF7 [29] = test: Induction of cell cycle arrest in human MCF7 cells assessed as upregulation of p21 expression at 1 uM after 24 hrs by Western blot analysis; assay type: functional, cell-based; how it was run: as §3

In the case of CCN(CC)CCCNC(=O)c1ccc(C(CC)(CC)c2ccc(OCCC(O)(CC)CC)c(C)c2)n1CC, the Activity (Mus musculus [1]) is reported as “Non-Toxic”, the MRT [2] is reported as 11 h and the half-life [3] is reported as 6.82 h. For the same molecule, the viability at 1 µM (MCF7 [4]) was 85.7%, the MRT [5] was 9.3 h and the Activity (HepG2 [6]) was “Active”. The Activity (MCF7 [7]) was 0.23%, the IC50 (MCF7 [8]) was 57 nM and the TGI (MCF7 [9]) was “Active”. For the same molecule, the bioavailability [10] was 30.2%, the MRT [11] was 3.85 h and the AUC at 48 h [12] was 25200 ng·h/mL. For the same molecule, the Activity (MCF7 [13]) was 25.13%, the Activity (MCF7 [14]) was “Active” and the clearance [15] was 3.5 mL/min. The IC50 (Caco-2) was 17 nM, the AUC at 48 h [16] was 30500 ng·h/mL and the IC50 (L02) was 370 nM. The Activity (Mus musculus [17]) was “Non-Toxic”, the Activity (MCF7 [18]) was 9.59% and the Activity (Mus musculus [19]) was “Non-Toxic”. The Activity (MCF7 [20]) was “Active”, the half-life [21] was 6.21 h and the Activity (MCF7 [22]) was 70.15%. The Activity (MCF7 [23]) was 4.49%, the IC50 (HepG2 [24]) was 150 nM and the CL/F [25] was 15.5 mL/min. For the same molecule, the Activity (MCF7 [26]) was “Active”, the bioavailability [27] was 21.3% and the Drug uptake [28] was “Active”. The Activity (MCF7 [29]) was “Active”.
In the case of CCn1c(C(=O)NCCCN2CCOCC2)ccc1C(CC)(CC)c1ccc(OCCC(O)(CC)CC)c(C)c1, the Activity (Mus musculus [1]) is reported as “Non-Toxic”, the MRT [2] is reported as 15.9 h and the half-life [3] is reported as 11.3 h. The viability at 1 µM (MCF7 [4]) was 87.3%, the MRT [5] was 17.6 h and the Activity (HepG2 [6]) was “Active”. The Activity (MCF7 [7]) was 0.2%, the IC50 (MCF7 [8]) was 260 nM and the TGI (MCF7 [9]) was “Active”. The bioavailability [10] was 62.5%, the MRT [11] was 7.55 h and the AUC at 48 h [12] was 10400 ng·h/mL. For the same molecule, the Activity (MCF7 [13]) was 22.62%, the Activity (MCF7 [14]) was “Active” and the clearance [15] was 8.17 mL/min. It also gave an IC50 (Caco-2) of 2720 nM, an AUC at 48 h [16] of 25900 ng·h/mL and an IC50 (L02) of 2860 nM. For the same molecule, the Activity (Mus musculus [17]) was “Non-Toxic”, the Activity (MCF7 [18]) was 9.72% and the Activity (Mus musculus [19]) was “Non-Toxic”. For the same molecule, the Activity (MCF7 [20]) was “Active”, the half-life [21] was 11.7 h and the Activity (MCF7 [22]) was 70.41%. It also gave an Activity (MCF7 [23]) of 2.83%, an IC50 (HepG2 [24]) of 1760 nM and a CL/F [25] of 21.8 mL/min. The Activity (MCF7 [26]) was “Active”, the bioavailability [27] was 36.8% and the Drug uptake [28] was 38.2%. For the same molecule, the Activity (MCF7 [29]) was “Active”.
